Assay results as given in ChEMBL document CHEMBL1153772 (J Nat Prod, 2009).
Values after ≈ are worked out from the molar mass of the structure shown. Active and inactive are the calls of the source. No cut-off for these calls is given here.

Legend:
[1] = Permeability at 50 uM at pH 5 by PAMPA; format: ADME; conditions: read-out: permeability
A549 = assay: Cytotoxicity against human A549 cells; format: functional, cell-based
How it was run: (§1)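 IC50 value derived from at least three separate assay runs per sample.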

ASPC1 = assay: Cytotoxicity against human AsPC1 cells; format: functional, cell-based; how it was run: as §1
BXPC-3 = assay: Cytotoxicity against human BxPC3 cells; format: functional, cell-based; how it was run: as §1
DLD-1 = assay: Cytotoxicity against human DLD1 cells; format: functional, cell-based; how it was run: as §1
MIA PaCa-2 = assay: Cytotoxicity against human MIAPaCa2 cells; format: functional, cell-based; how it was run: as §1
NCI/ADR-RES = assay: Cytotoxicity against human NCI/ADR-RES cells; format: functional, cell-based; how it was run: as §1
PANC-1 [2] = assay: Cytotoxicity against human PANC1 cells; format: functional, cell-based; how it was run: as §1
Vero = assay: Cytotoxicity against african green monkey Vero cells; format: cell-based; conditions: Chlorocebus sabaeus; how it was run: as §1
PANC-1 [3] = assay: Cell cycle arrest in human PANC1 cells assessed as accumulation of cells at G1 phase at <=46.5 after 24 hrs by propidium iodide staining method; format: functional, cell-based
How it was run: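 PANC-1 cells in RPMI 1640 with 10% FBS, HEPES, antibiotics, glutamine, pyruvate and glucose, at 37°C in 5% CO2, exposed to varying compound concentrations for 24 h alongside methanol vehicle and paclitaxel positive controls. Cells then ethanol-fixed and stained with 0.02 mg/mL propidium iodide plus 0.1 mg/mL RNase A. Flow cytometry collected 10,000 events per sample, and DNA histograms were modelled for phase distribution.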

Nucleic Acid = assay: Displacement of ethidium bromide from DNA; format: nucleic-acid assay
Candida albicans = assay: Antifungal activity against Candida albicans 44506 after 24 hrs by broth dilution assay; format: functional; conditions: Candida albicans, 44506, 24 h
How it was run: (§2)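 Broth microdilution in microtiter format at a seeding density of 10^3/mL. C. albicans was grown in Sabouraud dextrose broth; S. aureus and P. aeruginosa in cation-supplemented Mueller-Hinton broth. Incubated at 37°C, with growth scored after 24 h. MIC taken as the lowest concentration giving complete growth inhibition.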

Staphylococcus aureus = assay: […] activity against methicillin resistant Staphylococcus aureus 700787 after 24 hrs by broth dilution assay; format: functional; conditions: Staphylococcus aureus, 700787, 24 h; how it was run: as §2
Pseudomonas aeruginosa = assay: […] activity against […] aeruginosa 27853 after 24 hrs by broth dilution assay; format: functional; conditions: Pseudomonas aeruginosa, 27853, 24 h; how it was run: as §2
[4] = Solubility at pH 5; format: physicochemical; conditions: buffer
[5] = Solubility at pH 6.2; format: physicochemical; conditions: buffer
[6] = Solubility at pH 7.4; format: physicochemical; conditions: buffer
HL-60(TB) = assay: Cytotoxicity against human HL-60(TB) cells assessed cell growth; format: functional; how it was run: as §1
CCRF-CEM = assay: Cytotoxicity against human CCRF-CEM cells assessed cell growth; format: functional
[7] = Permeability at 50 uM at pH 7.4 by PAMPA; format: ADME; conditions: read-out: permeability
[8] = Protein binding in mouse plasma at 10 uM; format: ADME, cell-free; conditions: read-out: PPB (converted)
[9] = Protein binding in mouse plasma at 1 uM; format: ADME, cell-free; conditions: read-out: PPB (converted)
[10] = Unbound fraction in mouse plasma at 10 uM; format: ADME, cell-free
[11] = Unbound fraction in mouse plasma at 1 uM; format: ADME, cell-free
[12] = Stability in mouse plasma in presence of PBS at 40 uM after 3 hrs; format: ADME, cell-free; conditions: read-out: Stability
[13] = Stability in mouse plasma assessed as compound remaining at 40 uM after 3 hrs in presence of PBS and inorganic phosphate buffer; format: ADME, cell-free; conditions: read-out: Activity
[14] = Stability in PBS at 40 uM after 3 hrs; format: physicochemical; conditions: read-out: Stability
[15] = Metabolic satbility in human liver microsomes assessed as compound remaining at 1 uM after 60 min in the presence of NADPH; format: ADME, Microsome; conditions: read-out: Stability
[16] = Stability in PBS and inorganic phosphate at 40 uM after 3 hrs; format: physicochemical; conditions: read-out: Stability
[17] = Metabolic satbility in human liver microsomes assessed as compound remaining at 1 uM after 60 min in the absence of NADPH; format: ADME, Microsome; conditions: read-out: Stability
[18] = Metabolic satbility in mouse liver microsomes assessed as compound remaining at 1 uM after 60 min in the presence of NADPH; format: ADME, Microsome; conditions: read-out: Stability
[19] = Metabolic satbility in mouse liver microsomes assessed as compound remaining at 1 uM after 60 min in the absence of NADPH; format: ADME, Microsome; conditions: read-out: Stability
[20] = Metabolic stability in human liver microsomes assessed as compound metabolized at 1 uM in the presence of NADPH; format: ADME, Microsome; conditions: read-out: Activity
[21] = Metabolic stability in mouse liver microsomes assessed as compound metabolized at 1 uM in the presence of NADPH; format: ADME, Microsome; conditions: read-out: Activity
MOLT-4 = assay: Cytotoxicity against human MOLT4 cells assessed cell growth; format: functional
SR = assay: Cytotoxicity against human SR cells assessed cell growth; format: functional
EKVX = assay: Cytotoxicity against human EKVX cells assessed cell growth; format: functional
HOP-62 = assay: Cytotoxicity against human HOP62 cells assessed cell growth; format: functional
HOP-92 = assay: Cytotoxicity against human HOP92 cells assessed cell growth; format: functional
Homo sapiens [22] = species: Homo sapiens; assay: Protein binding in human plasma at 1 uM; conditions: read-out: PPB (converted)
[23] = Permeability at 50 uM at pH 6.2 by PAMPA
Homo sapiens [24] = species: Homo sapiens; assay: Protein binding in human plasma at 10 uM; conditions: read-out: PPB (converted)
Homo sapiens [25] = species: Homo sapiens; assay: Unbound fraction in human plasma at 1 uM
Homo sapiens [26] = species: Homo sapiens; assay: Unbound fraction in human plasma at 10 uM
Homo sapiens [27] = species: Homo sapiens; assay: Stability in human plasma in presence of PBS at 40 uM after 3 hrs
Homo sapiens [28] = species: Homo sapiens; assay: Stability in human plasma assessed as compound remaining at 40 uM after 3 hrs in presence of PBS and inorganic phosphate buffer

CC(=O)N(C)CCc1cc(Br)c(OCCCNc2ncn(C)c3ncnc2-3)c(Br)c1 [APHROCALLISTIN]
Papp at 50 µM [1]: 33 ×10⁻⁶ cm/s | IC50 (A549): 15.9 µM | IC50 (ASPC1): > 100 µM | IC50 (BXPC-3): 70.9 µM | IC50 (DLD-1): 7.5 µM | IC50 (MIA PaCa-2): 26.6 µM | IC50 (NCI/ADR-RES): 34.3 µM | IC50 (PANC-1 [2]): 22.8 µM | IC50 (Vero): 76.1 µM | Activity (PANC-1 [3]): Active | Activity (Nucleic Acid): inactive | MIC (Candida albicans): 250 µg/mL (≈ 463 µM) | MIC (Staphylococcus aureus): 250 µg/mL (≈ 463 µM) | MIC (Pseudomonas aeruginosa): > 500 µg/mL | solubility [4]: > 267 µg/mL | solubility [5]: > 267 µg/mL | solubility [6]: > 267 µg/mL | Activity (HL-60(TB)): 39.94% | Activity (CCRF-CEM): 80.24% | Papp at 50 µM [7]: 321 ×10⁻⁶ cm/s | fraction unbound at 10 µM [8]: 0.309 | fraction unbound at 1 µM [9]: 0.15 | fraction unbound at 10 µM [10]: 0.309 | fraction unbound at 1 µM [11]: 0.15 | remaining at 3 h, 40 µM [12]: 96.3% | remaining at 3 h, 40 µM [13]: 79.6% | remaining at 3 h, 40 µM [14]: 99.7% | remaining at 1 h, 1 µM [15]: 3.08% | remaining at 3 h, 40 µM [16]: 76.5% | remaining at 1 h, 1 µM [17]: 118% | remaining at 1 h, 1 µM [18]: 1.44% | remaining at 1 h, 1 µM [19]: 103% | metabolised at 1 µM [20]: 96.9% | metabolised at 1 µM [21]: 98.6% | Activity (MOLT-4): 50.93% | Activity (SR): 10.72% | Activity (EKVX): 45.38% | Activity (HOP-62): 71.38% | Activity (HOP-92): 75.25% | fraction unbound at 1 µM (Homo sapiens [22]): 0.044 | Papp at 50 µM [23]: 201 ×10⁻⁶ cm/s | fraction unbound at 10 µM (Homo sapiens [24]): 0.103 | fraction unbound at 1 µM (Homo sapiens [25]): 0.044 | fraction unbound at 10 µM (Homo sapiens [26]): 0.103 | remaining at 3 h, 40 µM (Homo sapiens [27]): 103% | remaining at 3 h, 40 µM (Homo sapiens [28]): 76.6%
